Assay results: ChEMBL document CHEMBL1127046, “Antitumor agents. 3. Synthesis and biological activity of 4 beta-alkyl derivatives containing hydroxy, amino, and amido groups of 4'-O-demethyl-4-desoxypodophyllotoxin as antitumor agents” (J Med Chem, 1993)

Key:
[1] = tested on: ACHN; assay: Inhibition of growth of renal cancer ACHN cell line; format: functional; conditions: Homo sapiens, read-out: ED50 (the source's name)
Method in brief: (§1)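 Human tumour cell lines plated and grown 24 h in a CO2 incubator, then exposed to compound for 96 or 4 h. Cells counted by hemocytometer. IC50 is the concentration giving 50% reduction in cell number versus untreated control.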

[2] = tested on: A549; assay: Inhibition of growth of lung non-small cell carcinoma A-549 cell line; format: functional; conditions: Homo sapiens, read-out: ED50 (the source's name)
Method in brief: (§2)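 Cells were seeded and cultured for 24 h, then exposed to drug for 96 or 4 h. Cells were counted by hemocytometer. IC50 is the concentration giving a 50% reduction in cell number relative to control.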

[3] = Inhibition of growth of colon carcinoma COLO 2-1 cell line; format: functional; conditions: Homo sapiens, read-out: ED50 (the source's name); method in brief: as §2
[4] = tested on: COLO 320DM; assay: Inhibition of growth of colon cancer COLO 320DM cell line; format: functional; conditions: Homo sapiens, read-out: ED50 (the source's name); method in brief: as §2
[5] = species: Homo sapiens; assay: Inhibition of growth of hepatoma HLE cell line; format: functional; conditions: read-out: ED50 (the source's name); method in brief: as §2
[6] = Inhibition of growth of renal cancer G-402 cell line; format: functional; conditions: Homo sapiens, read-out: ED50 (the source's name); method in brief: as §1
[7] = Inhibition of growth of hepatoma HLF cell line; format: functional; conditions: Homo sapiens, read-out: ED50 (the source's name); method in brief: as §2
[8] = tested on: L1210; assay: The number of mice survived for 30 days at the dose of 2.5 (mg/kg/day); format: functional, Mus musculus
[9] = tested on: L1210; assay: Antitumor activity in vivo expressed as the percentage increase in life span at the dose of 2.5 (mg/kg/day); format: functional, Mus musculus
[10] = tested on: Lewis lung carcinoma cell line; assay: Increased life span at the dose of 0.77 (mg/kg/day); format: functional, Mus musculus
[11] = tested on: Lewis lung carcinoma cell line; assay: Increased life span at the dose of 1.3 (mg/kg/day); format: functional, Mus musculus
[12] = tested on: Lewis lung carcinoma cell line; assay: Increased life span at the dose of 2.3 (mg/kg/day); format: functional, Mus musculus
[13] = tested on: Lewis lung carcinoma cell line; assay: Increased life span at the dose of 4 (mg/kg/day) (number of survivors); format: functional, Mus musculus
[14] = tested on: Lewis lung carcinoma cell line; assay: Increased life span at the dose of 7 (mg/kg/day); format: functional, Mus musculus
[15] = tested on: Lewis lung carcinoma cell line; assay: Mean body weight change after inoculation of 3.2 x 10 e 5 cells iv and administration of compounds iv from days 1-5 at the dose of 0.77 (mg/kg/day); format: functional, Mus musculus
Method in brief: (§3)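 Male BDF1 mice (5 weeks) given 3.2 x 10^5 Lewis lung carcinoma cells iv on day 0, then dosed iv on days 1–5. Seven mice per group, 14 controls. Mean body weight change (g) taken from day 0 to day 6.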

[16] = tested on: Lewis lung carcinoma cell line; assay: Mean body weight change after inoculation of 3.2 x 10 e 5 cells iv and administration of compounds iv from days 1-5 at the dose of 2.3 (mg/kg/day); format: functional, Mus musculus; method in brief: as §3
[17] = tested on: Lewis lung carcinoma cell line; assay: Percentage inhibition of tumor growth at the Lewis lung dose of 1.3 (mg/kg/ day); format: functional, Mus musculus
Method in brief: (§4)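 Lewis lung carcinoma fragments (2 mm3) implanted sc into male BDF1 mice (5 weeks) on day 0. Compound given iv on days 4–8, in saline or saline with 3.5% DMSO and 6.5% Tween 80. Seven mice per group, 10 controls. Percent inhibition from mean tumour weight versus control on day 17; p<0.05, 0.01 or 0.001 versus control.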

[18] = tested on: Lewis lung carcinoma cell line; assay: Percentage inhibition of tumor growth at the Lewis lung dose of 2.3 (mg/kg/ day); format: functional, Mus musculus; method in brief: as §4
[19] = tested on: Lewis lung carcinoma cell line; assay: Percentage inhibition of tumor growth at the Lewis lung dose of 4 (mg/kg/ day); format: functional, Mus musculus; method in brief: as §4
[20] = tested on: Lewis lung carcinoma cell line; assay: Mean body weight change after inoculation of 3.2 x 10 e 5 cells iv and administration of compounds iv from days 1-5 at the dose of 4 (mg/kg/day); format: functional, Mus musculus; method in brief: as §3
[21] = tested on: Lewis lung carcinoma cell line; assay: Mean body weight change after inoculation of 3.2 x 10 e 5 cells iv and administration of compounds iv from days 1-5 at the dose of 7 (mg/kg/day); format: functional, Mus musculus; method in brief: as §3
[22] = tested on: P388; assay: Cytotoxicity against P388 leukemia; format: functional, cell-based; conditions: Mus musculus
[23] = tested on: P388; assay: Antitumor activity in vivo expressed as the percentage increase in life span at the P388 dose of 0.8 (mg/kg/day); format: functional, Mus musculus
Method in brief: (§5)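 P388 leukaemia, 1 × 10^6 cells given sc to male CDF1 mice (5 weeks old) on day 0. Drug was dosed iv on days 1–5 in saline with 3.5% DMSO and 6.5% Tween 80. Groups had 7 mice; controls had 10. ILS was calculated from mean survival time of treated versus control mice, excluding 30-day survivors.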

[24] = tested on: P388; assay: Antitumor activity in vivo expressed as the percentage increase in life span at the P388 dose of 1.3 (mg/kg/day); format: functional, Mus musculus; method in brief: as §5
[25] = tested on: P388; assay: Antitumor activity in vivo expressed as the percentage increase in life span at the P388 dose of 2.3 (mg/kg/day); format: functional, Mus musculus; method in brief: as §5
[26] = Inhibition of growth of lung non-small cell carcinoma PC-7 cell line; format: functional; conditions: Homo sapiens, read-out: ED50 (the source's name); method in brief: as §2
[27] = Inhibition of growth of lung small cell carcinoma RERF-LC-MA cell line; format: functional; conditions: Homo sapiens; read-out: ED50 (the source's name); method in brief: as §2
[28] = tested on: SBC-3; assay: Inhibition of growth of lung small cell carcinoma SBC-3 cell line; format: functional; conditions: Homo sapiens, read-out: ED50 (the source's name); method in brief: as §1
[29] = Inhibition of DNA topoisomerase II from rat liver measured as 50% reduction in the amount of minicircle DNA relative to the control
[30] = molecular target: Tubulin (Bos taurus, UniProt Q6B856+Q862L2+Q862F3); assay: Drug concentration needed to produce a 50% reduction of bovine brain tubulin polymerization relative to the control

Structure (SMILES): COc1cc([C@@H]2c3cc4c(cc3[C@@H](CCN3CCC(N5CCCCC5)CC3)C3COC(=O)[C@@H]32)OCO4)cc(OC)c1O.Cl.Cl (stereo not given in full)
- EC50 [1]: 1.1 µg/mL
- EC50 [2]: 1 µg/mL
- EC50 [3]: 13 µg/mL
- EC50 [4]: 2.1 µg/mL
- EC50 [5]: 0.31 µg/mL
- EC50 [6]: 0.18 µg/mL
- EC50 [7]: 2.7 µg/mL
- Survivors [8]: 6
- ILS max [9]: 102%
- ILS max [10]: 43%
- ILS max [11]: 63%
- ILS max [12]: 133%
- ILS max [13]: -13%
- ILS max [14]: -44%
- bwc [15]: 0.3 g
- bwc [16]: -0.5 g
- Inhibition [17]: 40%
- Inhibition [18]: 50%
- Inhibition [19]: 91%
- bwc [20]: -1.6 g
- bwc [21]: -4.1 g
- IC50 [22]: 0.0033 µM
- ILS max [23]: 143%
- ILS max [24]: 202%
- ILS max [25]: 231%
- EC50 [26]: 4 µg/mL
- EC50 [27]: 35 µg/mL
- EC50 [28]: 0.16 µg/mL
- IC50 [29]: 29.8 µM
- IC50 [30]: > 167 µM
